Experimental data taken from ChEMBL document CHEMBL4613263, “Optimization of Tetrahydroindazoles as Inhibitors of Human Dihydroorotate Dehydrogenase and Evaluation of Their Activity and In Vitro Metabolic Stability” (J Med Chem, 2020).
pIC50: −log10 of the molar value. The source made the active and inactive calls. The rule behind the calls is not given here.

Tests used:
[1] = molecular target: T1, Dihydroorotate dehydrogenase (quinone), mitochondrial (Homo sapiens, UniProt Q02127); assay: Inhibition of DHOH in human ARN8 cells assessed as increase in cleaved PARP level at 20 nM incubated for 24 hrs by Western blot analysis; format: cell-based
Procedure, shortened: (§1)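 ARN8 cells treated 24 h at 20 nM, with 20 µM Z-VAD-FMK or vehicle added 4.5 h before harvest. Etoposide arm was 20 µM for 1 h alongside Z-VAD-FMK. Lysates normalized for protein and analysed by western blot for p53, p-Ser15 p53, γ-H2AX, H2AX and cleaved PARP (85 kDa) against stain-free total-protein loading.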

[2] = Cytotoxicity against human HNDF cells assessed as reduction in cell viability incubated for 72 hrs in presence of 100 uM […], uridine by SRB assay; format: cell-based
Procedure, shortened: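 Normal dermal fibroblasts seeded at 15×10^2 per well and left 24 h, then treated 72 h in medium with 0.1% DMSO final plus 100 µM uridine. Fixed with TCA, stained with 0.4% SRB, dye dissolved in Tris and read at 490 nm. Growth/viability given as % of DMSO control; mean ± SD of three technical replicates.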

[3] = Antiproliferative activity against human ARN8 cells assessed as reduction in cell viability incubated for 72 hrs by SRB assay; format: functional, cell-based; conditions: Homo sapiens, ARN8, 72 h; read-out: IC50
[4] = molecular target: T1, Dihydroorotate dehydrogenase (quinone), mitochondrial; assay: Inhibition of DHODH in human ARN8 cells assessed as increase in p53 level at 20 nM incubated for 24 hrs by Western blot analysis; format: cell-based
Procedure, shortened: (§2)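 ARN8 cells seeded at 15×10^4 per well and left 24 h. Treated 24 h at 20 nM, or with etoposide at 20 µM for 1 h, with 100 µM uridine where indicated. Lysates made in LDS buffer and protein-normalized, then run on 4–15% gels and transferred to PVDF. Phospho-proteins blocked in BSA, others in milk; primary antibodies overnight at 4 °C, ECL detection. Loading judged by stain-free total protein.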

[5] = molecular target: T1, Dihydroorotate dehydrogenase (quinone), mitochondrial; assay: Inhibition of DHODH in human ARN8 cells assessed as induction of DNA damage by measuring increase in p53 phosphorylation at Ser15 at 20 nM incubated for 24 hrs in presence of 100 uM […], uridine by Western blot analysis; format: cell-based; procedure, shortened: as §2
[6] = Metabolic stability in human liver microsomes assessed as half life at 1 uM incubated for 60 mins by LC-MS/MS analysis; format: ADME, Microsome; conditions: liver microsomes
Procedure, shortened: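 Compound at 1 µM with 1.0 mg/mL human or mouse liver microsomes in 50 mM potassium phosphate pH 7.4, preincubated 5 min at 37 °C. Started with 1 mM NADPH (or blank buffer). Quenched with cold acetonitrile containing glipizide at 0, 5, 15, 30, 60 min. Parent loss tracked by LC-MS/MS in MRM mode; t½ = 0.693/k from slope of peak-area ratio versus time.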

[7] = Cytotoxicity against human HNDF cells assessed as reduction in cell viability incubated for 72 hrs by SRB assay; format: cell-based; conditions: Homo sapiens, 72 h; read-out: IC50
Procedure, shortened: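 Human normal dermal fibroblasts seeded at 15×10^2 per well and left 24 h, then exposed to compound for 72 h with 0.1% DMSO final. Cells fixed with TCA at 4 °C for 1 h, stained with SRB, solubilized in 10 mM Tris and read at 490 nm. Values normalized to DMSO control. Tabulated means come only from experiments where IC50 fell below 10 000 nM.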

[8] = molecular target: T1, Dihydroorotate dehydrogenase (quinone), mitochondrial; assay: Inhibition of DHODH in human ARN8 cells assessed as activation of p53-dependent transcription at 0.05 to 10 uM incubated for 16 hrs by CPRG assay; format: cell-based
Procedure, shortened: (§3)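 ARN8 cells carrying the RGCΔFos-LacZ p53 reporter seeded at 2×10^4 per well and left 24 h, then treated 16 h (0.1% DMSO final, ±100 µM uridine). Cells washed, lysed and frozen at −20 °C for at least 2 h. β-galactosidase measured with CPRG substrate at pH 7.5, read at 590 nm after 24 h. Result is fold change vs DMSO; mean ± SD of three technical replicates.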

[9] = molecular target: T1, Dihydroorotate dehydrogenase (quinone), mitochondrial; assay: Inhibition of DHODH in human ARN8 cells assessed as increase in p53 level at 20 nM incubated for 24 hrs in presence of pan-caspase inhibitor, Z-VAD-FMK by Western blot analysis; format: cell-based; procedure, shortened: as §1
[10] = molecular target: T1, Dihydroorotate dehydrogenase (quinone), mitochondrial; assay: Inhibition of DHOH in human ARN8 cells assessed as increase in YOYO3 positive cells at 20 nM incubated for 48 hrs in presence of pan-caspase inhibitor, Z-VAD-FMK measured every 2 hrs by YOYO-3 staining based live cell imaging analysis
Procedure, shortened: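 ARN8 cells seeded at 4×10^3 per well and left 24 h, then given 20 nM compound in medium containing 2 µM caspase-3/7 substrate and 0.3 µM YOYO-3 (0.2% DMSO). Where indicated, 100 µM uridine or 20 µM Z-VAD-FMK was added. Cells imaged every 2 h for 48.5 h in an IncuCyte. Positive-cell counts per mm² normalized to confluence %; mean ± SD of three technical replicates.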

[11] = molecular target: T1, Dihydroorotate dehydrogenase (quinone), mitochondrial; assay: Inhibition of DHODH in human ARN8 cells assessed as DNA damage by measuring Chk2 phosphorylation at Thr68 at 20 nM incubated for 24 hrs by Western blot analysis; format: cell-based
Procedure, shortened: (§4)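 ARN8 cells treated 24 h before lysis in LDS buffer and protein normalization. Western blot blocked in 5% BSA/TBS-T, primary antibody overnight at 4 °C, HRP secondary and ECL detection. Loading taken from stain-free total protein.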

[12] = molecular target: T1, Dihydroorotate dehydrogenase (quinone), mitochondrial; assay: Inhibition of DHODH in human ARN8 cells assessed as induction of DNA damage by measuring increase in p53 phosphorylation at Ser15 at 20 nM incubated for 24 hrs in presence of pan-caspase inhibitor, Z-VAD-FMK by Western blot analysis; format: cell-based; procedure, shortened: as §1
[13] = molecular target: T1, Dihydroorotate dehydrogenase (quinone), mitochondrial; assay: Inhibition of DHODH in human ARN8 cells assessed as DNA damage by measuring Chk1 phosphorylation at Ser345 at 20 nM incubated for 24 hrs by Western blot analysis; format: cell-based; procedure, shortened: as §4
[14] = molecular target: T1, Dihydroorotate dehydrogenase (quinone), mitochondrial; assay: Inhibition of recombinant human DHODH using dihydroorotic acid as substrate in presence of 2 nM of DHODH by DCIP assay
[15] = molecular target: T1, Dihydroorotate dehydrogenase (quinone), mitochondrial; assay: Inhibition of DHOH in human ARN8 cells assessed as gammaH2AX level at 20 nM incubated for 24 hrs treated with pan-capse inhibitor, Z-VAD-FMK for 4.5 hrs prior to harvesting by Western blot analysis; format: cell-based; procedure, shortened: as §1
[16] = molecular target: T1, Dihydroorotate dehydrogenase (quinone), mitochondrial; assay: Inhibition of DHOH in human ARN8 cells assessed as cleaved PARP level at 20 nM incubated for 24 hrs treated with pan-caspase inhibitor, Z-VAD-FMK for 4.5 hrs prior to harvesting by Western blot analysis; format: cell-based; procedure, shortened: as §1
[17] = molecular target: T1, Dihydroorotate dehydrogenase (quinone), mitochondrial; assay: Inhibition of […] in human ARN8 cells assessed as increase in Bax protein expression at 20 nM incubated for 24 hrs by Western blot analysis; format: cell-based
[18] = molecular target: T1, Dihydroorotate dehydrogenase (quinone), mitochondrial; assay: Inhibition of DHODH in human ARN8 cells assessed as activation of p53-dependent transcription at 0.05 to 10 uM incubated for 16 hrs in presence of 100 uM […], uridine by CPRG assay; format: cell-based; procedure, shortened: as §3
[19] = molecular target: T1, Dihydroorotate dehydrogenase (quinone), mitochondrial; assay: Inhibition of DHODH in human ARN8 cells assessed as induction of DNA damage by measuring increase in gammaH2AX level at 20 nM incubated for 24 hrs by Western blot analysis; format: cell-based; procedure, shortened: as §2

T1 sequence (Q02127 whole entry): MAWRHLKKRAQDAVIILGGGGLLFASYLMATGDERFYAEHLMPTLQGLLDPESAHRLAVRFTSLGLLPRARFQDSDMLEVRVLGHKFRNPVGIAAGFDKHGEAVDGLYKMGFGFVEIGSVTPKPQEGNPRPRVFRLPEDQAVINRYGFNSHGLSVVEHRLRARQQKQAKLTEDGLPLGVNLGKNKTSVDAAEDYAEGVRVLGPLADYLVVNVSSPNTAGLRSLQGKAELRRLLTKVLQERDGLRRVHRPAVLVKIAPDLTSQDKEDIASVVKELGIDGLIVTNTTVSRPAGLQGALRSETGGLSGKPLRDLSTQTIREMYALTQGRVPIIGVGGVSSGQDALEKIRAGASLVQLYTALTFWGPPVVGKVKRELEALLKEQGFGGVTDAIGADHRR

With `O=C(N[C@@H]1CCCc2c1cnn2-c1ccccc1F)c1ncn2c1CCCC2` as the molecule, how does the inhibition [1] read?
Its inhibition is “Active”.

And the Activity [2]?
Its Activity is “Toxic”.

And the pIC50 [3]?
Its pIC50 is 7.66.

What about the inhibition [4] of the same molecule?
Its inhibition is “Active”.

What about the inhibition [5] of the same molecule?
Its inhibition is “inactive”.

And the half-life at 1 µM [6]?
Its half-life at 1 µM is greater than 60 min.

And the pIC50 [7]?
The pIC50 was less than 5.00.

What about the inhibition [8] of the same molecule?
Its inhibition is “Active”.

What about the inhibition [9] of the same molecule?
The inhibition was “Active”.

What about the inhibition [10] of the same molecule?
The inhibition was “inactive”.

What about the inhibition [11] of the same molecule?
Its inhibition is “inactive”.

And the inhibition [12]?
Its inhibition is “Active”.

And the inhibition [13]?
The inhibition was “inactive”.

What about the pIC50 [14] of the same molecule?
The pIC50 was 8.64.

And the inhibition [15]?
Its inhibition is “inactive”.

What about the inhibition [16] of the same molecule?
Its inhibition is “inactive”.

And the inhibition [17]?
Its inhibition is “Active”.

And the inhibition [18]?
Its inhibition is “inactive”.

What about the inhibition [19] of the same molecule?
The inhibition was “Active”.
